From ChEMBL document CHEMBL1157410, “7-aryl 1,5-dihydro-benzo[e][1,4]oxazepin-2-ones and analogs as non-steroidal progesterone receptor antagonists” (Bioorg Med Chem, 2008) come the findings set out here.

SMILES strings stand for the structures. A value given as a limit tells only on which side of the number the result lay.

The target of one experiment is T1, Glucocorticoid receptor (Homo sapiens, UniProt P04150).
T1 sequence (P04150 whole entry): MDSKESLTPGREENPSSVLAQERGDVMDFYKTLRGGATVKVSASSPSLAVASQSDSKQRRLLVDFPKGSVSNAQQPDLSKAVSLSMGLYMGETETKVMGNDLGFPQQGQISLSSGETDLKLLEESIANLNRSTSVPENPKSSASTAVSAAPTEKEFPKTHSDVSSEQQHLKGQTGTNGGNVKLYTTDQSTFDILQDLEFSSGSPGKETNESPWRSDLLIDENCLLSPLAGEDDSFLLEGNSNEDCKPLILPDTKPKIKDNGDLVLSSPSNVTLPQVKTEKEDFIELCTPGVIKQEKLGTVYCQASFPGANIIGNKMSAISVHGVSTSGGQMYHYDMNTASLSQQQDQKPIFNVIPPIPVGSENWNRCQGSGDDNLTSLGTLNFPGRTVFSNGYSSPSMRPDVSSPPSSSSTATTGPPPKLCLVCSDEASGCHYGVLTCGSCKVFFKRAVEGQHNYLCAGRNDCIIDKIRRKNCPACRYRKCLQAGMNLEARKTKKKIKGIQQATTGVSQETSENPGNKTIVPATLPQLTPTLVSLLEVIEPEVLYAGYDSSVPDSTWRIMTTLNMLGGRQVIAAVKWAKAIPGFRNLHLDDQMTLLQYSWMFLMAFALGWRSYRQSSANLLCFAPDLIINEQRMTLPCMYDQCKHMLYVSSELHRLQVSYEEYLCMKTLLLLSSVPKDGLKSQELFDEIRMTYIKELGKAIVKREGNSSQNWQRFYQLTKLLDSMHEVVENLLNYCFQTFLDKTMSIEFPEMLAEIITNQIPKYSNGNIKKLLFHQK
In words: Antagonist activity at cloned glucocorticoid receptor-ligand binding domain expressed in african green monkey COS7 cells by GAL4 luciferase reporter assay. Format: cell-based, COS-7.

In experiment [1] the target is T2, Mineralocorticoid receptor (Homo sapiens, UniProt P08235).
T2 sequence (P08235 whole entry): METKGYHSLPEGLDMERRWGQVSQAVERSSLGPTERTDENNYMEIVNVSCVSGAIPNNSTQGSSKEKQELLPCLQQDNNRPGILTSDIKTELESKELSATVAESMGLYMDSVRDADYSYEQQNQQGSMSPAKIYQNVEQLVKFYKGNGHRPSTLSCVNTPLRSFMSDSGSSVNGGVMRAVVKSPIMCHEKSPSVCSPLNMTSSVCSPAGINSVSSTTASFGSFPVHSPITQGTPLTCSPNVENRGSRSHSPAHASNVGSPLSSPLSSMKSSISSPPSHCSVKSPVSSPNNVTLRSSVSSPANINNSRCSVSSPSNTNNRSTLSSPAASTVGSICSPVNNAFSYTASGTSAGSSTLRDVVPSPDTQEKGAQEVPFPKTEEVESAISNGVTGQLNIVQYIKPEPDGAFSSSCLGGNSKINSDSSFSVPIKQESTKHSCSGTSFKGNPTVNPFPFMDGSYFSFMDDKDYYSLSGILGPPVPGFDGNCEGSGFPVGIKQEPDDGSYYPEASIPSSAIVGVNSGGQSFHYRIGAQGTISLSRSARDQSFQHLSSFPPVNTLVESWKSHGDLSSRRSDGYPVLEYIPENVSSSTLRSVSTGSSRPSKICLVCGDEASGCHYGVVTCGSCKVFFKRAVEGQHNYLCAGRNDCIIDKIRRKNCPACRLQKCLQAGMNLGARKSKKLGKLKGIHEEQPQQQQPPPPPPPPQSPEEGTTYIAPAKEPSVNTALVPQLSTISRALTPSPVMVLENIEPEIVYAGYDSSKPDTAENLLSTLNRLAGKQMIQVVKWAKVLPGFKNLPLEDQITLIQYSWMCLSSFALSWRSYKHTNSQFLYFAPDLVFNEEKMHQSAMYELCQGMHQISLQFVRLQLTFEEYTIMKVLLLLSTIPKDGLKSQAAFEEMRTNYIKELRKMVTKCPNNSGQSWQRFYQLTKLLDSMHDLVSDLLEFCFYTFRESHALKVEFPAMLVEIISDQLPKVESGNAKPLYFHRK
In words: (§1) Antagonist activity at cloned mineralocorticoid receptor-ligand binding domain expressed in african green monkey COS7 cells by GAL4 luciferase reporter assay. The format is cell-based, COS-7. The gist of the method:
(§2)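 GAL4 DNA-binding domain fused to receptor ligand-binding domain, one-hybrid format. LBD fusion and GAL4_UAS (5 copies, E1b minimal TATA) luciferase reporter plasmids, 50 ng/well each, transfected 16 h into COS-7 cells. Cells grown in phenol red-free DMEM with 10% charcoal/dextran-treated FBS. Compound exposure 20 h, then luciferase read on lysates. Mean of at least duplicate determinations.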
On the technique in general: A reporter such as luciferase makes a cellular process visible.

The target in experiment [2] is T3, Mineralocorticoid receptor (Homo sapiens) (UniProt P08235).
T3 sequence (whole entry): T2 sequence (P08235 whole entry)
Described as §1. Format: cell-based. To be noted: COS-7; concentration not given here. The gist of the method: as §2

A short description of experiment [3]: Selectivity for progesterone receptor over mineralocorticoid receptor.
The nature of experiment [4]: Selectivity for progesterone receptor over glucocorticoid receptor.
The next experiment deals with Rattus norvegicus. In words: Activity in ovariectomized rat assessed as inhibition of progesterone-induced decidualization at 3 mg/kg, po. Set-up: scale not given: the % may be the effect or the level left. Format: functional.
Experiment [5] can be described thus: Selectivity for progesterone receptor over androgen receptor.
Experiment [6] in a line: Selectivity for progesterone receptor over estrogen receptor.

With `CC1(C)OCC(=O)Nc2ccc(-c3cc(F)cc(C#N)c3)cc21`, the results for the IC50 (on Glucocorticoid receptor; in experiment [1]) were greater than 3000 nM and greater than 3 µM, respectively. Also, the inhibition in experiment [2] was found to be 32%. In addition, the Selectivity ratio in experiment [3], in experiment [4], in experiment [5] and in experiment [6] was greater than 100 in each case. The Activity in the experiment with Rattus norvegicus came to 50%.
In the case of `N#Cc1cc(F)cc(-c2ccc3c(c2)C(c2ccco2)(c2ccco2)OCC(=O)N3)c1`, the IC50 on Glucocorticoid receptor was 1300 nM; in experiment [1] it was greater than 3 µM. Also, the inhibition in experiment [2] stood at 60%. The Selectivity ratio in experiment [3], in experiment [4], in experiment [5] and in experiment [6] was greater than 100 in each case.
In the case of `CCC1(c2ccco2)OCC(=O)Nc2ccc(-c3cc(F)cc(C#N)c3)cc21` (centres undefined), the IC50 on Glucocorticoid receptor is 190 nM; in experiment [1], greater than 3 µM. This molecule gave an inhibition in experiment [2] of 82%. In addition, the Activity in the experiment with Rattus norvegicus is listed as 50%.

In general, IC50 refers to the concentration that gives 50% inhibition. What is called inhibition is the share of the control response that was lost under treatment.
